# In ChEMBL document CHEMBL1153925, “Synthesis, characterization and biological activity of ring-substituted 6-benzylamino-9-tetrahydropyran-2-yl and 9-tetrahydrofuran-2-ylpurine derivatives” (Bioorg Med Chem, 2009):
# Experiments:
# Amaranthus = assay: Cytokinin activity in cotyledons assessed as dark induction of betacyanin synthesis at 100 uM relative to 6-benzylaminopurine; assay type: functional
# MCF7 = assay: Cytotoxicity against human MCF7 cells after 72 hrs by Calcein AM assay; assay type: ADME, cell-based; settings: MCF7, 72 h
# Nicotiana tabacum [1] = assay: Cytokinin activity in tobacco callus assessed as stimulation of callus growth at 100 uM relative to 6-benzylaminopurine; assay type: functional
# Procedure, shortened: (§1)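 Compounds dissolved in DMSO, diluted with water to 5 × 10^-2 M stock, then diluted in medium to 10^-8 to 10^-4 M. Final DMSO ≤0.2%; solvent control 0.2% DMSO. Readout was cytokinin-dependent tobacco callus growth. Activity is expressed relative to 10^-6 M BAP (=100%) at each compound's optimal concentration. Five replicates per concentration; whole test run at least twice.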
# BJ = assay: Cytotoxicity against human BJ cells after 72 hrs by MTT assay; assay type: ADME, cell-based
# K562 = assay: Cytotoxicity against human K562 cells after 72 hrs by Calcein AM assay; assay type: ADME, cell-based; settings: K562, 72 h
# Triticum aestivum = assay: Cytokinin activity in wheat leaf assessed as stimulation of retention of chlorophyll in excised leaves at 0.1 mM relative to 6-benzylaminopurine; assay type: functional
# Nicotiana tabacum [2] = assay: Cytokinin activity in tobacco callus assessed as stimulation of callus growth at 10 uM relative to 6-benzylaminopurine; assay type: functional; procedure, shortened: as §1
# Nicotiana tabacum [3] = assay: Cytokinin activity in tobacco callus assessed as stimulation of callus growth at 1 uM relative to 6-benzylaminopurine; assay type: functional
SMILES,Activity (Amaranthus) [%],IC50 (MCF7) [µM],Activity (Nicotiana tabacum [1]) [%],IC50 (BJ) [µM],IC50 (K562) [µM],Activity (Triticum aestivum) [%],Activity (Nicotiana tabacum [2]) [%],Activity (Nicotiana tabacum [3]) [%]
Oc1cccc(CNc2ncnc3c2ncn3C2CCCCO2)c1O (stereo not drawn),8,> 100,3.2,63.3,92,,,
Oc1cc(O)cc(CNc2ncnc3c2ncn3C2CCCCO2)c1 (stereo not drawn),33,> 100,,> 100,> 100,15,36,
COc1cc(CNc2ncnc3c2ncn3C2CCCCO2)cc(OC)c1OC (stereo not drawn),19,> 100,17,> 100,> 100,7,,
c1ccc(CNc2ncnc3c2ncn3C2CCCO2)cc1 (stereo not drawn),109,> 100,,> 100,> 100,107,,95
Oc1ccc(CNc2ncnc3c2ncn3C2CCCO2)cc1 (stereo not drawn),10,> 100,,> 100,> 100,8,19,
COc1ccccc1CNc1ncnc2c1ncn2C1CCCO1 (stereo not drawn),107,> 100,,> 100,> 100,72,91,
COc1cccc(CNc2ncnc3c2ncn3C2CCCO2)c1 (stereo not drawn),123,> 100,,> 100,> 100,82,,96
COc1ccc(CNc2ncnc3c2ncn3C2CCCO2)cc1 (stereo not drawn),25,> 100,,> 100,> 100,16,,7
COc1ccc(CNc2ncnc3c2ncn3C2CCCO2)cc1OC (stereo not drawn),5,> 100,,> 100,> 100,7,,3
COc1cc(CNc2ncnc3c2ncn3C2CCCCO2)ccc1O (stereo not drawn),26,> 100,8.7,> 100,> 100,7,,
COc1cc(OC)c(CNc2ncnc3c2ncn3C2CCCCO2)c(OC)c1 (stereo not drawn),14,> 50,2,> 50,> 50,3,,
COc1ccc(CNc2ncnc3c2ncn3C2CCCCO2)cc1OC (stereo not drawn),8,> 100,,> 100,> 100,8,,
COc1ccc(CNc2ncnc3c2ncn3C2CCCCO2)c(OC)c1OC (stereo not drawn),4,> 37.5,,> 37.5,> 37.5,7,,
Oc1ccccc1CNc1ncnc2c1ncn2C1CCCO1 (stereo not drawn),41,> 100,58,> 100,> 100,25,,
Oc1ccccc1CNc1ncnc2c1ncn2C1CCCCO1 (stereo not drawn),46,> 100,,> 100,> 100,31,37,
COc1ccc(CNc2ncnc3c2ncn3C2CCCCO2)cc1 (stereo not drawn),18,> 100,,> 100,> 100,,,10
COc1ccc(CNc2ncnc3c2ncn3C2CCCO2)c(OC)c1 (stereo not drawn),14,> 100,,> 100,> 100,18,,3
